This is a sample that favours compounds with a hit; in the whole collection about 2.5% have one here.
SENP8 block-1: blocks human SENP8 cleavage of Nedd8 substrate. recombinant SENP8, Nedd8 substrate fluorescence. inhibition, % at 20 µM. 0.64% of 360,000 active; in the data active = inhibition mostly above about 40%, no sharp cut-off; inactive = mostly below about 27%
Target sequence (Q96LD8 whole entry, looked up): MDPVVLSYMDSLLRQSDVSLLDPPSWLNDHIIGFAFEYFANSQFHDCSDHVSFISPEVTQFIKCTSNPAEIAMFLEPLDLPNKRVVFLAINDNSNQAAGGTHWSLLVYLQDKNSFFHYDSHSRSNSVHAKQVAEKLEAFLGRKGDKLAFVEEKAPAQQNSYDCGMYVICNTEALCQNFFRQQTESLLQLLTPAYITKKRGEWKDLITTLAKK
SENP7 inh: blocks the human protease SENP7 | Q9BQF6 | recombinant SENP7, Z-RLRGG-aminoluciferin luminescence, 40 min | inhibition, % at 5 µM | 1.5% of 330,000 active | AID 434973;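 active = inhibition above about 50% at the single test dose, limit read from the data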;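 also: plate controls were DMSO with enzyme for no effect and no enzyme buffer wells for full effect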
Target sequence (Q9BQF6 706-1050 limits assumed): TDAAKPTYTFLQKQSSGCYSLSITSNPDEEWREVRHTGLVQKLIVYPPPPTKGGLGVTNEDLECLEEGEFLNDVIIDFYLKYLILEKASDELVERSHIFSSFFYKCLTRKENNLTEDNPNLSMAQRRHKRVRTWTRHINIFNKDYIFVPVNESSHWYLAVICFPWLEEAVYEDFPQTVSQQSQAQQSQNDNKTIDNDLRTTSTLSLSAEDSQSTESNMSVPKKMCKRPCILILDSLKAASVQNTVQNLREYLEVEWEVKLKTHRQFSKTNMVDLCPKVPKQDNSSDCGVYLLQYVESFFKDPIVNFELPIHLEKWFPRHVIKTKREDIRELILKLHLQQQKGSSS
SENP1 inh: SENP1 (human) catalytic domain inhibition; recombinant SENP1 catalytic domain, CyPet-SUMO1-YPet FRET cleavage; inhibition, % at 10 µM; 0.21% of 360,000 active; Q9P0U3;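 active = inhibition at least 30% at 10 µM, raw YFP signal under a set limit, fluorescence ratio 0.5 to 1.5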;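 also: 0% = enzyme with DMSO and 100% = no enzyme wells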
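Compound: 10 µM single point, 0.5% DMSO; Test system: hSENP1 catalytic domain, recombinant; Timing: 50 min reaction at room temperature; Technique: FRET, CFP and YFP emission; Control set: no-enzyme wells low, DMSO-plus-enzyme wells high control.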
SENP8 block-2: inhibitors of human SENP8 protease | Q96LD8 | purified SENP8, Z-RLRGG-aminoluciferin cleavage, luminescence | inhibition, % at 10 µM | 1.2% of 330,000 active | AID 2540; in the data active = inhibition above about 50%
SENP6 inh: SENP6 protease inhibition; Q9GZR1; Recombinant SENP6 catalytic domain, aminoluciferin luminescence; inhibition, % at 10 µM; 1.8% of 330,000 active;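 active = inhibition above about 50% at the single tested dose, limit read from the data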;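 also: plate controls were DMSO wells with enzyme for no effect and DMSO wells lacking enzyme for full effect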
SENP1 conf: confirmation of human SENP1 SUMO protease inhibitors; AID 651678; inhibition, % at 10 µM; shares compounds with SENP1 inh; 34% of 520 active; recombinant SENP1, CyPet-SUMO1-YPet FRET cleavage; in the data active = inhibition mostly above about 35%, no sharp cut-off; inactive = mostly below about 32%;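 also: 0% = enzyme with DMSO and 100% = no enzyme control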
SENP1 kinetic: confirmation of human SENP1 SUMO protease inhibitors, kinetic; shares compounds with SENP1 inh; recombinant SENP1, CyPet-SUMO1-YPet FRET kinetic cleavage; inhibition, % at 10 µM; 26% of 520 active; in the data active = inhibition mostly above about 32%, no sharp cut-off; inactive = mostly below about 29%;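 also: 0% = DMSO with enzyme and 100% = no enzyme substrate only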
* = called active by the depositor.

What do the screens show for `O=[N+]([O-])c1ccccc1-c1nc(-c2ccc(Br)o2)no1`?
SENP8 block-1: -5.4; SENP7 inh: 20.6; SENP1 inh: -1.1; SENP8 block-2: 15.4; SENP6 inh: 37.8

What do the screens show for `CCN(CC)c1ccc(N=C2C=CC(=O)C=C2NC(C)=O)cc1`?
SENP8 block-1: 27.8; SENP1 inh: 66.3*; SENP1 conf: 14.1; SENP1 kinetic: 12.4

Results for COc1ccc(S(=O)(=O)n2ccc(-c3cnc(-c4ccccc4)s3)n2)cc1 ?
SENP8 block-1: -380.9; SENP7 inh: -1.4; SENP1 inh: 0.9; SENP8 block-2: -2.1; SENP6 inh: 10.1

How did O=C(O)C1CCCN1c1nc(-c2ccc(Cl)c(Cl)c2)cc(C(F)(F)F)n1 (centres undefined) do in these assays?
SENP8 block-1: -45.4; SENP7 inh: 10.3; SENP1 inh: -2.3; SENP8 block-2: -6.3; SENP6 inh: 5.8

What do the screens show for `Oc1ccccc1/C=N/N1CCN(c2ccccn2)CC1`?
SENP8 block-1: 7.9; SENP7 inh: 5.5; SENP1 inh: 3.3; SENP8 block-2: -11.9; SENP6 inh: 1.2

Results for Cc1ccc(S(=O)(=O)N2C[C@H]3[C@H]4C(=O)N(c5ccccc5)C(=O)[C@H]4C[C@H](OC(=O)NCc4ccccc4)[C@@]3(O)C2)cc1 ?
SENP8 block-1: 10.5; SENP1 inh: 1.2

How did O=C(CSCSCC(=O)Nc1ccc2c(c1)OCO2)Nc1ccc2c(c1)OCO2 do in these assays?
SENP8 block-1: 6.5; SENP7 inh: 2.6; SENP1 inh: 0.9; SENP8 block-2: -1.4; SENP6 inh: 3.5

What do the screens show for `COc1ccc(C2=NOC(Cn3nc(C(=O)NCc4cccc(C(F)(F)F)c4)cc3-c3ccccc3)C2)cc1` (centres undefined)?
SENP8 block-1: 10.6; SENP7 inh: 12.6; SENP1 inh: 2.1; SENP8 block-2: -6.5; SENP6 inh: -6.1

What do the screens show for `Cc1ccccc1-c1n[nH]nc1C1=CC(=O)C[C@H](c2ccc(F)cc2)C1`?
SENP8 block-1: -8.8; SENP1 inh: 2.6

What do the screens show for `Cc1cccc(NC(=O)C2CCCN2S(=O)(=O)c2ccc(Cl)cc2)n1` (centres undefined)?
SENP8 block-1: 16.1; SENP7 inh: -2.5; SENP1 inh: 1.9; SENP8 block-2: 5.4; SENP6 inh: -14.4

Results for CCOc1ccc(N2C(=O)C(Cl)=C(Nc3ccccc3O)C2=O)cc1 ?
SENP8 block-1: 6.2; SENP7 inh: -8.9; SENP1 inh: 36.2*; SENP8 block-2: 23.5; SENP6 inh: 40.9; SENP1 conf: 27.5; SENP1 kinetic: 13.8

How did Cn1c(=O)oc2cc(S(=O)(=O)NCc3ccc(C(=O)O)cc3)ccc21 do in these assays?
SENP8 block-1: 1.9; SENP7 inh: 1.8; SENP1 inh: 28.3*; SENP8 block-2: -1.6; SENP6 inh: -13.2; SENP1 conf: 17.1; SENP1 kinetic: 1.9

How did COc1ccc(-c2cccc(C(=O)Nc3ccc(C)cc3)c2)cc1 do in these assays?
SENP8 block-1: 7.5; SENP7 inh: 3.2; SENP1 inh: 1.0; SENP8 block-2: 5.4; SENP6 inh: -2.7

How did O=[N+]([O-])c1sccc1CS(=O)(=O)c1ccccc1 do in these assays?
SENP8 block-1: 24.4; SENP7 inh: 6.7; SENP1 inh: 2.2; SENP8 block-2: 5.6; SENP6 inh: -5.7

Results for O=C(O)COn1c(-c2ccccc2)nc2ccc(Cl)cc21 ?
SENP8 block-1: -3.8; SENP7 inh: -3.6; SENP1 inh: 1.7; SENP8 block-2: -1.9; SENP6 inh: -18.0

Results for CCOC(=O)N1CCN(S(=O)(=O)c2ccc(C(=O)NNc3nc4c(C)cccc4s3)cc2)CC1 ?
SENP8 block-1: -12.8; SENP7 inh: 3.6; SENP1 inh: 35.3*; SENP8 block-2: -1.0; SENP6 inh: 1.4; SENP1 conf: 25.2; SENP1 kinetic: 41.8*

What do the screens show for `COc1cccc(NC2=Nc3cccc4cccc2c34)c1`?
SENP8 block-1: 0.8; SENP7 inh: -4.9; SENP1 inh: 80.7*; SENP8 block-2: -17.7; SENP6 inh: -19.3; SENP1 conf: 54.8*; SENP1 kinetic: 33.3*

How did COc1ccc(N2CCN(C(=O)c3ccc4c(c3)NC(=O)C(CSCc3ccccc3F)N4)CC2)cc1 (centres undefined) do in these assays?
SENP8 block-1: 31.7; SENP1 inh: 33.0*; SENP1 conf: 5.8; SENP1 kinetic: 8.9

How did COc1cc(Cn2c3ccc(NC(=O)CCc4ccccc4)cc3c(=O)n2C)ccc1F do in these assays?
SENP8 block-1: -458.2; SENP1 inh: 32.9*; SENP1 conf: 3.8; SENP1 kinetic: 4.8

Results for C[C@@H]1CN([C@H](C)CO)C(=O)c2cc(C#CC(C)(C)O)cnc2O[C@@H]1CN(C)C(=O)C1CC1 ?
SENP8 block-1: -19.6; SENP1 inh: 1.5

What do the screens show for `COc1ccc(NC2=Nc3cccc4cccc2c34)cc1OC`?
SENP8 block-1: 32.0; SENP7 inh: -2.0; SENP1 inh: 69.7*; SENP8 block-2: -5.3; SENP6 inh: -5.6; SENP1 conf: 29.4; SENP1 kinetic: 11.7

What do the screens show for `c1ccc(CN2CCN(C3=Nc4cccc5cccc3c45)CC2)cc1`?
SENP8 block-1: 27.3; SENP7 inh: 0.4; SENP1 inh: 82.5*; SENP8 block-2: -2.6; SENP6 inh: -14.4; SENP1 conf: 89.3*; SENP1 kinetic: 53.1*

How did CC(=O)c1ccccn1 do in these assays?
SENP8 block-1: 6.8; SENP7 inh: 0.9; SENP1 inh: 1.5; SENP8 block-2: -11.9; SENP6 inh: -13.8

How did Cc1cc(NC(=O)CSc2nc3c(C)ccc(C)c3cc2C#N)no1 do in these assays?
SENP8 block-1: -92.2; SENP7 inh: -5.6; SENP1 inh: 68.2*; SENP8 block-2: 10.0; SENP6 inh: 3.6; SENP1 conf: 15.4; SENP1 kinetic: 11.8

What do the screens show for `CC1=C(C(N)=O)S(=O)(=O)c2ccccc21`?
SENP8 block-1: 8.7; SENP7 inh: 2.3; SENP1 inh: 47.0*; SENP8 block-2: 3.2; SENP6 inh: 14.5; SENP1 conf: 47.2*; SENP1 kinetic: 37.1

Results for O=C1Nc2cc(C(=O)N3CCN(c4ccccc4F)CC3)ccc2NC1CSCc1ccccc1F (centres undefined) ?
SENP7 inh: 1.6; SENP8 block-2: 12.8; SENP6 inh: 3.0

How did COc1ccc(CCN=Cc2c(C)[nH]n(-c3ccc([N+](=O)[O-])cc3)c2=O)cc1OC do in these assays?
SENP8 block-1: 13.4; SENP7 inh: 3.6; SENP1 inh: -0.4; SENP8 block-2: 5.1; SENP6 inh: 23.5

What do the screens show for `CC(C)C(C(=O)NC1CCCC1)N(CC1CCCO1)C(=O)CNS(=O)(=O)c1ccccc1` (centres undefined)?
SENP8 block-1: -1.1; SENP7 inh: 3.3; SENP1 inh: 0.2; SENP8 block-2: 8.4; SENP6 inh: -0.6

Source: PubChem BioAssay (Sanford-Burnham Center for Chemical Genomics)
